Assay [1] deals with P. aeruginosa FADDI-PA025. Put plainly: MIC in CAMHB. Format: cell-based, Pseudomonas aeruginosa. The note with it: polymyxin susceptible, 10^6 CFU/mL, 18 h, 37 °C, visible growth.
Assay [2] relates to P. aeruginosa CF isolate FADDI-PA066. Put plainly: Cell viability, planktonic growth in artificial sputum media. The assay is classed as cell-based, Pseudomonas aeruginosa. The note with it: up to 128 mg/L.
The subject of assay [3] is mucin. The note with it: dialysis; ref Huang et al., 32; cited from earlier work.
The test system of assay [4] is P. aeruginosa FADDI-PA002. Nature of the assay: MIC in CAMHB. The assay is classed as cell-based, Pseudomonas aeruginosa. The note with it: polymyxin susceptible, 10^6 CFU/mL, 18 h, 37 °C, visible growth.
For assay [5], the system named is P. aeruginosa FADDI-PA091. Nature of the assay: MIC in CAMHB. The assay is classed as cell-based, Pseudomonas aeruginosa. The note with it: polymyxin susceptible, 10^6 CFU/mL, 18 h, 37 °C, visible growth.
The test system of assay [6] is P. aeruginosa FADDI-PA066. Nature of the assay: Transmission electron microscopy of cells growing in biofilm. The assay is classed as cell-based, Pseudomonas aeruginosa. The note with it: 1× MIC (colistin 128 mg/L; octapeptin A3 16 mg/L), 1 h, 37 °C.
For assay [7], the system named is P. aeruginosa FADDI-PA020. Nature of the assay: Impact of sputum biomolecules on lipopeptide activity in CAMHB. Format: cell-based, Pseudomonas aeruginosa. The note with it: lipopeptide 2 mg/L, 3 h, colony counts; for impact of DNA on antibacterial activity: DNA 125 mg/L; for impact of F-actin/DNA on antibacterial activity: F-actin/DNA 125 mg/L. The method in brief: (§1)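 Mid-log cultures (OD500 0.4–0.6; 37 °C, 180 rpm) were diluted to OD ~0.05 in CAMHB. Test compound at 2 mg/L was coincubated for 3 h in 24-well plates with one biomolecule at 125 mg/L: F-actin/DNA, DNA, mucin, phospholipids, surfactant or LPS. Samples were spiral-plated and incubated overnight at 37 °C, and colonies were counted automatically. Detection limit 10 CFU/mL.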

Assay [8] relates to P. aeruginosa FADDI-PA022. Nature of the assay: MIC in CAMHB. The assay is classed as cell-based, Pseudomonas aeruginosa. The note with it: polymyxin susceptible, 10^6 CFU/mL, 18 h, 37 °C, visible growth.
The test system of assay [9] is P. aeruginosa FADDI-PA092. Put plainly: MIC in CAMHB. Format: cell-based, Pseudomonas aeruginosa. The note with it: polymyxin resistant, 10^6 CFU/mL, 18 h, 37 °C, visible growth.
The subject of assay [10] is P. aeruginosa FADDI-PA066. Nature of the assay: Impact of sputum biomolecules on lipopeptide activity in CAMHB. Format: cell-based, Pseudomonas aeruginosa. The note with it: lipopeptide 2 mg/L, 3 h, colony counts; for impact of F-actin/DNA on antibacterial activity: F-actin/DNA 125 mg/L; for impact of mucin on antibacterial activity: mucin 125 mg/L (50% (w/v)); for impact of phospholipids on antibacterial activity: phospholipids 125 mg/L. The method in brief: as §1

In assay [11] the test system is P. aeruginosa FADDI-PA038. Put plainly: MIC in CAMHB. Format: cell-based, Pseudomonas aeruginosa. The note with it: polymyxin susceptible, 10^6 CFU/mL, 18 h, 37 °C, visible growth.
The subject of assay [12] is P. aeruginosa FADDI-PA021. Put plainly: Impact of sputum biomolecules on lipopeptide activity in CAMHB. Format: cell-based, Pseudomonas aeruginosa. The note with it: lipopeptide 2 mg/L, 3 h, colony counts; for impact of DNA on antibacterial activity: DNA 125 mg/L; for impact of F-actin/DNA on antibacterial activity: F-actin/DNA 125 mg/L. The method in brief: as §1
Assay [13] concerns P. aeruginosa FADDI-PA066. Put plainly: MIC in CAMHB. Format: cell-based, Pseudomonas aeruginosa. The note with it: polymyxin resistant CF isolate, 10^6 CFU/mL, 18 h, 37 °C, visible growth.
Assay [14] deals with P. aeruginosa FADDI-PA001. Nature of the assay: MIC in CAMHB. The assay is classed as cell-based, Pseudomonas aeruginosa. The note with it: polymyxin susceptible, 10^6 CFU/mL, 18 h, 37 °C, visible growth.
Assay [15] deals with polymyxin-sensitive P. aeruginosa isolates. Nature of the assay: MIC in CAMHB, panel summary. Format: cell-based, Pseudomonas aeruginosa. The note with it: range over the panel of Table 1, CAMHB.
In assay [16] the test system is P. aeruginosa ATCC 27853. Put plainly: MIC in CAMHB. The note with it: polymyxin susceptible, 10^6 CFU/mL, 18 h, 37 °C, visible growth. The assay is classed as cell-based, Pseudomonas aeruginosa.
Assay [17] relates to P. aeruginosa FADDI-PA068. Put plainly: MIC in CAMHB. The assay is classed as cell-based, Pseudomonas aeruginosa. The note with it: polymyxin resistant, 10^6 CFU/mL, 18 h, 37 °C, visible growth.
Assay [18] relates to P. aeruginosa FADDI-PA062. Put plainly: MIC in CAMHB. The note with it: polymyxin resistant, 10^6 CFU/mL, 18 h, 37 °C, visible growth. The assay is classed as cell-based, Pseudomonas aeruginosa.
Assay [19] has as its system P. aeruginosa FADDI-PA060. Put plainly: MIC in CAMHB. The assay is classed as cell-based, Pseudomonas aeruginosa. The note with it: polymyxin resistant, 10^6 CFU/mL, 18 h, 37 °C, visible growth.
The subject of assay [20] is P. aeruginosa FADDI-PA065. Put plainly: MIC in CAMHB. The assay is classed as cell-based, Pseudomonas aeruginosa. The note with it: polymyxin resistant, 10^6 CFU/mL, 18 h, 37 °C, visible growth.
Assay [21] relates to P. aeruginosa FADDI-PA069. Put plainly: MIC in CAMHB. The note with it: polymyxin resistant, 10^6 CFU/mL, 18 h, 37 °C, visible growth. The assay is classed as cell-based, Pseudomonas aeruginosa.
Assay [22] has as its system P. aeruginosa FADDI-PA093. Nature of the assay: MIC in CAMHB. The note with it: polymyxin resistant, 10^6 CFU/mL, 18 h, 37 °C, visible growth. The assay is classed as cell-based, Pseudomonas aeruginosa.
Assay [23] relates to P. aeruginosa FADDI-PA070. Put plainly: MIC in CAMHB. The assay is classed as cell-based, Pseudomonas aeruginosa. The note with it: polymyxin resistant, 10^6 CFU/mL, 18 h, 37 °C, visible growth.

In brackets after ≈: the same amount, converted by molar mass. Positions of bridges follow the written chain, without caps; N, C: chain ends. Non-standard residues stand in square brackets, D forms with d. Residues, ends and D or L forms follow the SMILES beside them. *: point of attachment. X1 = CC[C@H](C)CCCCC(=O)*; Dab = NCC[C@H](N)C(=O)O

Take `CC[C@H](C)CCCCC(=O)N[C@@H](CCN)C(=O)N[C@H](C(=O)N[C@@H](CCN)C(=O)N[C@H]1CCNC(=O)[C@H]([C@@H](C)O)NC(=O)[C@H](CCN)NC(=O)[C@H](CCN)NC(=O)[C@H](CC(C)C)NC(=O)[C@@H](CC(C)C)NC(=O)[C@H](CCN)NC1=O)[C@@H](C)O` [colistin] (X1-[Dab]T[Dab][Dab][Dab][dL]L[Dab][Dab]T; lactam 4-C (inferred); N-terminus assumed): the minimum inhibitory concentration in assay [1] was found to be 2 µg/mL (≈ 1.71 µM); in assay [4] it was 0.25 µg/mL (≈ 0.214 µM); in [5], 0.5 µg/mL (≈ 0.428 µM); in assay [8], 1 µg/mL (≈ 0.855 µM); in assay [9], 16 µg/mL (≈ 13.7 µM); in assay [11], 1 µg/mL (≈ 0.855 µM). The minimum inhibitory concentration in [13] was greater than 128 µg/mL; in assay [14] it was 0.5 µg/mL (≈ 0.428 µM); in assay [16], 1 µg/mL (≈ 0.855 µM). For the same molecule, in assay [2], the “activity (reduction of cell viability), in words” value is “inactive even at 128 mg/L”. Besides, the binding to mucin entry in [3] is reported as “avidly bind”. For the same molecule, the “effect on bacterial outer membrane (TEM)” value in assay [6] is given as “blebbing effect with vesicular protrusions from the outer membrane”. The “impact of DNA on antibacterial activity” value in [7] and in assay [12] was “marginally impacted” throughout. Moreover, the results for the “impact of F-actin/DNA on antibacterial activity” value in assay [7], in assay [10] and in [12] were “only marginally affected”, “no impact” and “inhibited”, respectively. Besides, the “impact of mucin on antibacterial activity” value in assay [10] is “not noticeable”. The “impact of phospholipids on antibacterial activity” value in [10] is “not discernible”. Besides, in [15], the “MICs against the polymyxin-sensitive isolates” value fell in the range of 0.25 to 4 mg/L.
For `CC[C@H](C)CCCCC(=O)N[C@@H](CCN)C(=O)N[C@H](C(=O)N[C@@H](CCN)C(=O)N[C@H]1CCNC(=O)[C@H]([C@@H](C)O)NC(=O)[C@H](CCN)NC(=O)[C@H](CCN)NC(=O)[C@H](CC(C)C)NC(=O)[C@@H](Cc2ccccc2)NC(=O)[C@H](CCN)NC1=O)[C@@H](C)O` [polymyxin B] (X1-[Dab]T[Dab][Dab][Dab][dF]L[Dab][Dab]T; lactam 4-C (inferred); N-terminus assumed), the minimum inhibitory concentration in [1] is 2 µg/mL (≈ 1.66 µM); in assay [4], 0.5 µg/mL (≈ 0.415 µM); in assay [5], 1 µg/mL (≈ 0.831 µM); in [17], greater than 32 µg/mL; in assay [18], greater than 32 µg/mL; in assay [19], greater than 128 µg/mL. In addition, the minimum inhibitory concentration in assay [20] was greater than 32 µg/mL; in [8], 1 µg/mL (≈ 0.831 µM); in assay [21], greater than 32 µg/mL; in assay [11] it was 1 µg/mL (≈ 0.831 µM); in assay [13], 32 µg/mL (≈ 26.6 µM); in assay [22], 32 µg/mL (≈ 26.6 µM). For the same molecule, the minimum inhibitory concentration in assay [23] is greater than 32 µg/mL; in assay [14] it was 0.5 µg/mL (≈ 0.415 µM); in assay [16] it was 0.5 µg/mL (≈ 0.415 µM). The “activity (reduction of cell viability), in words” value in assay [2] was “inactive even at 128 mg/L”. For the same molecule, the binding to mucin entry in assay [3] was “avidly bind”. The “impact of DNA on antibacterial activity” value in assay [7] and in assay [12] was “marginally impacted” in each case. Further, the “impact of F-actin/DNA on antibacterial activity” value in assay [7] is “only marginally affected”; in assay [10], “marginally inhibited”; in assay [12] it was “inhibited”. Also, the “impact of mucin on antibacterial activity” value in assay [10] is reported as “not noticeable”. In [10], the “impact of phospholipids on antibacterial activity” value is “not discernible”. Besides, in assay [15], the “MICs against the polymyxin-sensitive isolates” value lay within 0.25 to 4 mg/L.

The record behind these values is PMC5952261 (ACS Infectious Diseases, 2018).
